Screening results deposited in PubChem BioAssay by The Scripps Research Institute Molecular Screening Center.
VIM-2 inh: VIM-2 metallo-beta-lactamase inhibitors, primary screen, biochemical, epi-absorbance readout, Pseudomonas aeruginosa enzyme. purified VIM-2, nitrocefin hydrolysis, epi-absorbance fluorescence. inhibition, % at 5.6 µM. actives 0.89% (n = 290,000);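 active means inhibition above the mean of all tested compounds plus 3 SD, cutoff set per screening run, cut at about 7.5% in these data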;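 further: red hydrolysis product quenches plate fluorescence so inhibitors raise well fluorescence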
IMP-1 inh: IMP-1 metallo-beta-lactamase inhibitors, primary screen, biochemical, epi-absorbance readout, Pseudomonas aeruginosa enzyme | purified IMP-1, nitrocefin hydrolysis, epi-absorbance fluorescence | inhibition, % at 5.6 µM | actives 0.45% (n = 290,000) | AID 1556, 2009;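 active means inhibition above the mean plus 3 SD of all compounds in the same screening run, cut at about 4.5% in these data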
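System: purified IMP-1 / Input: IMP-1 dispensed at 0.2 nM / Medium: 50 mM HEPES pH 7.1, 50 µM ZnSO4, 0.05% Brij 35 / Timing: 15 min enzyme–compound preincubation, then 25 min nitrocefin reaction, 25 °C / Technique: plate fluorescence quenching by hydrolysis product, ex 480/em 530 nm / Repeats: singlicate testing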
CTSL1 counter-1: Fasciola hepatica cathepsin L1 inhibitors, primary screen, counter-screen for PFM18AAP inhibitor project, biochemical, QFRET, fluorogenic peptide substrate; recombinant F. hepatica cathepsin L1, Z-Leu-Arg-MCA fluorescence; inhibition, % at 5.96 µM; actives 0.49% (n = 300,000); AID 1906, 2009;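 active means inhibition above the mean of all tested compounds plus 3 SD, set per screening campaign, cut at about 17% in these data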
PfM18AAP inh-1: PfM18AAP inhibitors, malaria aminopeptidase, primary screen, biochemical, QFRET, recombinant enzyme; M18 aspartyl aminopeptidase (Plasmodium falciparum 3D7); inhibition, % at 7.35 µM; AID 1822, 2009; H-Glu-NHMec fluorogenic cleavage; actives 1.2% (n = 290,000);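 active means inhibition above the campaign mean inhibition over all tested compounds plus 3 SD, cut at about 28% in these data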
PfM18AAP inh-2: PfM18AAP inhibitors, malaria aminopeptidase, confirmation, biochemical, QFRET, recombinant enzyme, triplicate; H-Glu-NHMec fluorogenic cleavage; inhibition, % at 7.35 µM; shares compounds with PfM18AAP inh-1; actives 28% (n = 2,400); AID 2170, 2009;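 active means mean inhibition over replicate wells above the hit cutoff set for the earlier primary screen, cut at about 29% in these data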
CTSL1 counter-2: cathepsin L1 inhibitors, retest, confirmation, counter-screen for PFM18AAP inhibitor project, biochemical, QFRET, triplicate; shares compounds with PfM18AAP inh-1; purified cathepsin L1, Z-Leu-Arg-MCA fluorescence; inhibition, % at 5.96 µM; 2,400 tested, under 10 active; AID 2178, 2009;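 active means average inhibition across replicates above the hit cutoff set in the earlier primary screen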
Target sequence (P07711 whole entry, looked up): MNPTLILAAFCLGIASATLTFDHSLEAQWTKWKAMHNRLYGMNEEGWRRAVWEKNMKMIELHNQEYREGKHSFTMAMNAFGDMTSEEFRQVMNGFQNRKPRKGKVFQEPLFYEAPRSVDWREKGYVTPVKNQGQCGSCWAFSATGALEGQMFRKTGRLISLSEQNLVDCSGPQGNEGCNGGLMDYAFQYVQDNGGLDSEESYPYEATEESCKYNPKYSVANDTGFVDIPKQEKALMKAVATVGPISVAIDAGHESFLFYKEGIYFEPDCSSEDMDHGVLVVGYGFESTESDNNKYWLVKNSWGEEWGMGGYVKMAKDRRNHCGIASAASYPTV
A number is an active result; . = inactive; / = no result given. Most compounds without a hit are left out; they make up all but 2.7% or so of the library.

SMILES	VIM-2 inh	IMP-1 inh	CTSL1 counter-1	PfM18AAP inh-1	PfM18AAP inh-2	CTSL1 counter-2
CC(=O)c1ccc(S(=O)(=O)N(C)C(C)CCc2ccco2)cc1 (configuration not stated)	.	.	/	.	/	/
C=CCn1c(SCC(=O)NC2CCCC2)nc2scc(-c3ccco3)c2c1=O	.	.	.	.	/	/
O=C(COc1ccc2c(c1)OCO2)Nc1nnc(Cc2ccccc2)s1	.	.	.	38	.	.
O=C(Nc1ccc(F)cc1)c1ccc(-n2cncn2)c([N+](=O)[O-])c1	.	.	.	.	/	/
COc1cc(C(=S)N2CCCCC2)ccc1O	.	.	.	36	.	.
Cc1c(CC(=O)N[C@@H](C)C(=O)O)c(=O)oc2cc3occ(-c4ccccc4)c3cc12	.	.	.	.	/	/
CCCCNC(=S)N(CCN(CC)CC)Cc1cc2cc3c(cc2[nH]c1=O)OCO3	.	.	.	.	/	/
CC(=O)Nc1ccc(-c2csc(Nc3ccccn3)n2)cc1	.	.	.	.	/	/
Nc1cc(C(=O)O)ccc1Nc1ccccc1	.	.	.	54	.	.
CC/C(CC(=O)C(F)(F)F)=N\NC(=O)/C(C#N)=C/N(C)C	.	.	.	42.9	.	.
CNc1ccc(Cl)nn1	.	.	.	.	/	/
Cc1cc(C(=O)Nc2sc3c(c2C#N)CCCC3)no1	.	.	.	.	/	/
Cc1cccnc1Nc1nc(-c2ccc(O)c(O)c2)cs1	.	.	.	79	55	.
Cc1ccc(OCC(=O)NCCCNC(=O)c2ccc(C)nc2)cc1	.	.	.	.	/	/
COc1ccc(-c2nc(N)c(C#N)c(-c3cccnc3)c2C)cc1	.	.	.	.	/	/
CNC[C@H](O)c1ccc(O)c(O)c1	.	.	.	54	66	.
Cc1ccc(NC(=O)c2ccc(Cn3cc([N+](=O)[O-])cn3)cc2)c(C)c1	.	.	.	.	/	/
O=[N+]([O-])c1cc2c(cc1/C=N/n1cnnc1)OCO2	.	.	.	39	.	.
COc1ccc(/C=N/NC(=O)c2cc(O)c(O)c(O)c2)cc1Cn1cc([N+](=O)[O-])cn1	.	.	/	48.5	.	.
O=C(/C=C/c1ccc(O)cc1)c1ccc(O)cc1O	.	.	.	.	/	/
O=C(CNC(=O)c1ccccn1)N=Nc1c(O)[nH]c2ccccc12	.	.	.	50.6	.	.
O=c1c2cn[nH]c2[nH]c(=S)n1-c1ccccc1Cl	.	.	.	37	.	.
Cc1ccc(C2C(C#N)=C(N)Oc3n[nH]c(-c4cccs4)c32)cc1 (configuration not stated)	.	.	.	.	/	/
FC(F)Oc1ccc(/C=N/n2c(Cc3ccc(Br)cc3)n[nH]c2=S)cc1	.	.	.	46.1	.	.
O=C(CCl)NN1C(=O)NC2(CCCCC2)C1=O	.	.	.	.	/	/
SMILES	VIM-2 inh	IMP-1 inh	CTSL1 counter-1	PfM18AAP inh-1	PfM18AAP inh-2	CTSL1 counter-2
COc1cc(OC)cc(C(=O)N[C@H](C(=O)OCC(=O)Nc2cccc(F)c2)C(C)C)c1	.	.	.	.	/	/
CC(C)(C)N=Cc1c(O)ccc2oc3c(c12)CCCC3	.	19	.	33	.	.
Cc1c(OCC(=O)N2CCC(C(=O)O)CC2)ccc2c3c(c(=O)oc12)CCCC3	.	.	.	.	/	/
O=C(Nn1cnnc1)c1ccc(Cl)c(Cl)c1	.	.	.	52	50	.
CCOC(=O)CCn1cc(F)c(=O)n(Cc2ccccc2)c1=O	.	.	.	.	/	/
COc1ccc(/C=N/NC(=O)c2ccccc2O)cc1Cn1cc([N+](=O)[O-])cn1	.	.	.	.	/	/
O=c1c2ccccc2sn1-c1ccc(S(=O)(=O)N2CCCCC2)cc1	.	.	.	.	/	/
CCn1c(C)nc2cc(C(=O)N/N=C/c3ccc(O)c(O)c3O)ccc21	.	.	/	47	38	.
COc1cc(NCCCC(C)N)c2ncccc2c1 (configuration not stated)	.	.	/	.	/	/
COc1cc(NC(=S)Nc2ccc(N(C)C(C)=O)cc2)cc(OC)c1	.	.	.	.	/	/
COc1cc(SC)ccc1C(=O)N1CCN(c2ccc(O)cc2)CC1	.	.	.	37	.	.
Cc1ccc(-c2nc3cnccn3c2Nc2ccc3c(c2)OCO3)o1	.	.	.	.	/	/
Cc1cccc(Nc2nc(-c3ccc(O)c(O)c3)cs2)n1	.	.	.	54	.	.
O=c1cc2oc3cc(O)c(O)cc3c(-c3ccccc3[N+](=O)[O-])c-2cc1O	.	.	.	59	49	.
O=C(NCCCN1CCCC1)c1ccc2c(Cl)c3c(nc2c1)CCCC3	.	.	.	.	/	/
O=C(c1ccc(N2CCOCC2)c([N+](=O)[O-])c1)N1CCCC(C(F)(F)F)C1 (configuration not stated)	/	/	.	/	/	/
COc1cccc(C(=O)N2CCN(C(=O)c3cccc4ccccc34)CC2)c1OC	.	.	.	.	/	/
COCc1cc(=O)[nH]c(=S)[nH]1	.	.	.	.	/	/
COc1ccc(Cl)cc1C(=O)Nn1cnnc1	.	.	.	36.8	.	.
CCOC(=O)C1=C(C)NC(SCC(=O)OC)=C(C#N)C1c1ccc(C(=O)OC)cc1 (configuration not stated)	.	.	.	36	.	.
CCN1/C(=C\C(=S)Nc2ccccc2)Sc2ccccc21	.	.	.	41	.	.
CC(C)(C)c1ccc(OCc2ccc(C(=O)N/N=C/c3ccc(O)c(O)c3)cc2)cc1	.	.	.	36	.	.
COc1ccc(/C=C2\SC(=S)N(N3C(=O)CCC3=O)C2=O)cc1O	.	.	.	32	.	.
COCCC(=O)N1CCC(Oc2ccc(C(=O)N3CCCC(OC)C3)cc2)CC1 (configuration not stated)	.	.	.	.	/	/
COc1cc(-c2nnc(SCc3cc(=O)oc4cc(O)c(O)cc34)o2)cc(OC)c1OC	.	.	.	35	.	.
COc1ccc(CCN2C(=O)CC(C(N)=O)SC2=Nc2ccccc2)cc1OC (configuration not stated)	.	.	.	.	/	/
COc1cc([N+](=O)[O-])ccc1NC(=O)Nn1cnnc1	.	.	.	84.2	80.7	.
Cn1c(O)c(/C=N/NC(=O)c2cc3ccccc3cc2O)c2ccccc21	.	.	.	32	.	.
O=C(CCn1c(=S)oc2ccccc21)N1CCCCC1	.	.	.	.	/	/
COc1ccc(NC(=O)C2CCCN(S(=O)(=O)c3ccc4c(c3)CCCN4C(C)=O)C2)cc1Cl (configuration not stated)	.	.	.	.	/	/
